Measured values reported in publication PMC6102747 (Molecular Medicine Reports, 2018).
Read-outs that look alike come from different tables or passages of the source.

Experiments:
Pxr [1] = format: in vivo, rats; conditions: vs control
Cyp3a2 [2] = format: in vivo, rats; conditions: vs control
P-gp = test: Western blot protein expression in small intestine and liver; format: in vivo, rats; conditions: vs control
Gstm1 [3] = test: RT-qPCR mRNA expression in liver; format: in vivo, rats; conditions: vs control
Ugt1a1 [4] = test: Western blot protein expression in small intestine and liver; format: in vivo, rats; conditions: vs control, P<0.001
[5] = Pharmacokinetics of CsA after intravenous administration; format: in vivo, Sprague-Dawley rats; conditions: rats, i.v. CsA 2.5 mg/kg, Q3GA 5 mg/kg i.v. 7 days
Pxr [6] = test: RT-qPCR mRNA expression in small intestine and liver; format: in vivo, rats; conditions: small intestine, vs control, P<0.001
OATP1B2 = test: Western blot protein expression in liver; format: in vivo, rats; conditions: vs control
Slco1b2 = test: RT-qPCR mRNA expression in liver; format: in vivo, rats; conditions: vs control
Gstm1 [7] = test: Western blot protein expression in liver; format: in vivo, rats; conditions: vs control
Bcrp = test: Western blot protein expression in small intestine and liver; format: in vivo, rats; conditions: vs control
Mdr1 = test: RT-qPCR mRNA expression in small intestine and liver; format: in vivo, rats; conditions: vs control
How it was run: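 Rats, 3 per group, dosed once daily for 7 days: phosphate buffer 5 ml/kg i.v., test compound 2.5/5/10 mg/kg i.v. in phosphate buffer, ketoconazole 75 mg/kg i.g. in olive oil, or verapamil 4 mg/kg i.g. in water. Olive oil 5 ml/kg gavaged 30 min after day-7 dose. Killed 24 h post-dose after overnight fast; liver and intestinal mucosa snap-frozen. qPCR: 40 cycles, 58°C annealing; 2−ΔΔCq.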

Cyp3a2 [8] = test: RT-qPCR mRNA expression in small intestine and liver; format: in vivo, rats; conditions: vs control
[9] = Pharmacokinetics of CsA after oral administration; format: in vivo, Sprague-Dawley rats; conditions: rats; for increase in the CL/F of CsA / increase in the V/F of CsA / decrease in AUC0-t of CsA / decrease in AUC0-∞ of CsA / decrease in Cmax of CsA: oral CsA 10 mg/kg; for decrease in AUC0-t of CsA / decrease in AUC0-∞ of CsA / decrease in Cmax of CsA: vs control; for decrease in Cmax of CsA: P>0.05
Mrp2 = test: RT-qPCR mRNA expression in small intestine and liver; format: in vivo, rats; conditions: vs control
Sult1a1 = test: Western blot protein expression in small intestine and liver; format: in vivo, rats; conditions: vs control
Cyp3a1 = test: RT-qPCR mRNA expression in small intestine and liver; format: in vivo, rats; conditions: vs control
OATP2B1 = test: Western blot protein expression in small intestine; format: in vivo, rats; conditions: vs control
Ugt1a1 [10] = test: RT-qPCR mRNA expression in small intestine and liver; format: in vivo, rats; conditions: vs control
Car = test: Western blot protein expression in small intestine and liver; format: in vivo, rats; conditions: vs control
Slco2b1 = test: RT-qPCR mRNA expression in small intestine; format: in vivo, rats; conditions: vs control
[11] = liver, low-dose Q3GA 2.5 mg/kg i.v. 7 days, P<0.01
[12] = small intestine, high-dose Q3GA 10 mg/kg i.v. 7 days, P<0.01
[13] = small intestine, low-dose Q3GA 2.5 mg/kg i.v. 7 days, P<0.001
[14] = small intestine, middle-dose Q3GA 5 mg/kg i.v. 7 days, P<0.05
[15] = liver, high-dose Q3GA 10 mg/kg i.v. 7 days, P<0.001
[16] = liver, low-dose Q3GA 2.5 mg/kg i.v. 7 days, P<0.001
[17] = liver, middle-dose Q3GA 5 mg/kg i.v. 7 days, P<0.001
[18] = small intestine, middle-dose Q3GA 5 mg/kg i.v. 7 days
[19] = liver, middle-dose Q3GA 5 mg/kg i.v. 7 days, P<0.01
[20] = small intestine, high-dose Q3GA 10 mg/kg i.v. 7 days, P<0.001
[21] = small intestine, middle-dose Q3GA 5 mg/kg i.v. 7 days, P<0.01
[22] = high-dose Q3GA 10 mg/kg i.v. 7 days
[23] = low-dose Q3GA 2.5 mg/kg i.v. 7 days, P<0.001
[24] = middle-dose Q3GA 5 mg/kg i.v. 7 days
[25] = low-dose Q3GA 2.5 mg/kg i.v. 7 days
[26] = middle-dose Q3GA 5 mg/kg i.v. 7 days, P<0.01
[27] = liver, high-dose Q3GA 10 mg/kg i.v. 7 days, P<0.05
[28] = liver, middle-dose Q3GA 5 mg/kg i.v. 7 days, P<0.05
[29] = liver, high-dose Q3GA 10 mg/kg i.v. 7 days, P<0.01
[30] = high-dose Q3GA 10 mg/kg i.v. 7 days, P<0.01

## O=c1c(O[C@@H]2O[C@H](CO)[C@@H](O)[C@H](O)[C@H]2O)c(-c2ccc(O)c(O)c2)oc2cc(O)cc(O)c12 [Q3GA, Quercetin-3-O-β-D-glucoside]
Pxr [1]; [11]
  increase in PXR protein expression: 182.93%
Pxr [1]; [12]
  increase in PXR protein expression: 147.68%
Pxr [1]; [13]
  increase in PXR protein expression: 258.85%
Pxr [1]; [14]
  increase in PXR protein expression: 81.66%
Cyp3a2 [2]; [15]
  decrease in CYP3A2 protein expression: 47.16%
Cyp3a2 [2]; [16]
  decrease in CYP3A2 protein expression: 54.18%
Cyp3a2 [2]; [17]
  decrease in CYP3A2 protein expression: 33.07%
Cyp3a2 [2]; [12]
  decrease in CYP3A2 protein expression: 38.67%
Cyp3a2 [2]; [13]
  decrease in CYP3A2 protein expression: 55.28%
Cyp3a2 [2]; [18]
  decrease in CYP3A2 protein expression: 21.68%
P-gp; [15]
  decrease in P-gp protein expression: 47.26%
P-gp; [16]
  decrease in P-gp protein expression: 67.93%
P-gp; [19]
  decrease in P-gp protein expression: 39.92%
P-gp; [20]
  decrease in P-gp protein expression: 41.70%
P-gp; [13]
  decrease in P-gp protein expression: 65.31%
P-gp; [21]
  decrease in P-gp protein expression: 30.22%
Gstm1 [3]; [22]
  increase in Gstm1 mRNA expression: 75.09%
Gstm1 [3]; [23]
  increase in Gstm1 mRNA expression: 248.40%
Gstm1 [3]; [24]
  increase in Gstm1 mRNA expression: 85.41%
Ugt1a1 [4]; liver, high-dose Q3GA 10 mg/kg i.v. 7 days
  decrease in UGT1A1 protein expression: 49.63%
Ugt1a1 [4]; liver, low-dose Q3GA 2.5 mg/kg i.v. 7 days
  decrease in UGT1A1 protein expression: 71.06%
Ugt1a1 [4]; liver, middle-dose Q3GA 5 mg/kg i.v. 7 days
  decrease in UGT1A1 protein expression: 38.05%
Ugt1a1 [4]; small intestine, high-dose Q3GA 10 mg/kg i.v. 7 days
  decrease in UGT1A1 protein expression: 46.57%
Ugt1a1 [4]; small intestine, low-dose Q3GA 2.5 mg/kg i.v. 7 days
  decrease in UGT1A1 protein expression: 76.81%
Ugt1a1 [4]; [18]
  decrease in UGT1A1 protein expression: 36.26%
[5]
  effect on blood concentration of CsA after intravenous injection of CsA: not affected
Pxr [6]; [22]
  increase in Pxr mRNA expression: 200.21%
Pxr [6]; [25]
  increase in Pxr mRNA expression: 415.18%
Pxr [6]; [24]
  increase in Pxr mRNA expression: 130.03%
OATP1B2; [22]
  decrease in OATP1B2 protein expression: 33.73%
OATP1B2; low-dose Q3GA 2.5 mg/kg i.v. 7 days, P<0.01
  decrease in OATP1B2 protein expression: 67.47%
OATP1B2; [24]
  decrease in OATP1B2 protein expression: 26.52%
Slco1b2; high-dose Q3GA 10 mg/kg i.v. 7 days, P<0.001
  decrease in Slco1b2 mRNA expression: 53.54%
Slco1b2; [23]
  decrease in Slco1b2 mRNA expression: 68.06%
Slco1b2; [26]
  decrease in Slco1b2 mRNA expression: 38.39%
Gstm1 [7]; high-dose Q3GA 10 mg/kg i.v. 7 days, P<0.05
  increase in GSTM1 protein expression: 229.75%
Gstm1 [7]; [23]
  increase in GSTM1 protein expression: 417.29%
Gstm1 [7]; [24]
  increase in GSTM1 protein expression: 159.37%
Bcrp; [27]
  decrease in BCRP protein expression: 30.86%
Bcrp; [16]
  decrease in BCRP protein expression: 69.78%
Bcrp; [28]
  decrease in BCRP protein expression: 27.73%
Bcrp; [12]
  decrease in BCRP protein expression: 36.44%
Bcrp; [13]
  decrease in BCRP protein expression: 70.61%
Bcrp; [14]
  decrease in BCRP protein expression: 32.93%
Mdr1; [29]
  decrease in Mdr1 mRNA expression: 47.32%
Mdr1; [16]
  decrease in Mdr1 mRNA expression: 67.60%
Mdr1; [28]
  decrease in Mdr1 mRNA expression: 45.09%
Mdr1; [20]
  decrease in Mdr1 mRNA expression: 33.33%
Mdr1; [13]
  decrease in Mdr1 mRNA expression: 47.47%
Mdr1; small intestine, middle-dose Q3GA 5 mg/kg i.v. 7 days, P<0.001
  decrease in Mdr1 mRNA expression: 17.51%
Cyp3a2 [8]; [29]
  decrease in Cyp3a2 mRNA expression: 34.64%
Cyp3a2 [8]; [16]
  decrease in Cyp3a2 mRNA expression: 64.68%
Cyp3a2 [8]; [28]
  decrease in Cyp3a2 mRNA expression: 26.18%
Cyp3a2 [8]; [20]
  decrease in Cyp3a2 mRNA expression: 39.36%
Cyp3a2 [8]; [13]
  decrease in Cyp3a2 mRNA expression: 49.70%
Cyp3a2 [8]; [18]
  decrease in Cyp3a2 mRNA expression: 17.93%
[9]; Q3GA 2.5, 5 or 10 mg/kg i.v. for 7 consecutive days
  effect on bioavailability of oral CsA: reduced the bioavailability of oral CsA
[9]; Q3GA 5 mg/kg daily i.v. 7 days
  increase in the CL/F of CsA: 72.71%
[9]; Q3GA 5 mg/kg daily i.v. 7 days, P<0.01
  increase in the V/F of CsA: 103.32%
[9]; Q3GA 10 mg/kg daily i.v. 7 days
  increase in the CL/F of CsA: 79.57%
[9]; Q3GA 10 mg/kg daily i.v. 7 days, P<0.05
  increase in the V/F of CsA: 93.19%
[9]; [22]
  decrease in AUC0-t of CsA: 47.79%
  decrease in AUC0-∞ of CsA: 46.30%
  decrease in Cmax of CsA: 40.41%
[9]; [25]
  decrease in AUC0-t of CsA: 34.26%
  decrease in AUC0-∞ of CsA: 34.66%
  decrease in Cmax of CsA: 33.12%
[9]; [24]
  decrease in AUC0-t of CsA: 36.32%
  decrease in AUC0-∞ of CsA: 34.81%
Mrp2; [27]
  decrease in Mrp2 mRNA expression: 20.44%
Mrp2; [16]
  decrease in Mrp2 mRNA expression: 68.86%
Mrp2; [19]
  decrease in Mrp2 mRNA expression: 32.70%
Mrp2; [12]
  decrease in Mrp2 mRNA expression: 28.66%
Mrp2; [13]
  decrease in Mrp2 mRNA expression: 66.03%
Mrp2; [21]
  decrease in Mrp2 mRNA expression: 34.53%
Sult1a1; [11]
  decrease in SULT1A1 protein expression: 75.89%
Sult1a1; [20]
  decrease in SULT1A1 protein expression: 57.47%
Sult1a1; [13]
  decrease in SULT1A1 protein expression: 75.44%
Sult1a1; [14]
  decrease in SULT1A1 protein expression: 36.33%
Cyp3a1; [27]
  decrease in Cyp3a1 mRNA expression: 33.73%
Cyp3a1; [16]
  decrease in Cyp3a1 mRNA expression: 65.14%
Cyp3a1; [17]
  decrease in Cyp3a1 mRNA expression: 54.94%
Cyp3a1; small intestine, high-dose Q3GA 10 mg/kg i.v. 7 days, P<0.05
  decrease in Cyp3a1 mRNA expression: 43.57%
Cyp3a1; [13]
  decrease in Cyp3a1 mRNA expression: 63.78%
Cyp3a1; [18]
  decrease in Cyp3a1 mRNA expression: 26.08%
OATP2B1; [30]
  decrease in OATP2B1 protein expression: 51.44%
OATP2B1; [23]
  decrease in OATP2B1 protein expression: 86.44%
OATP2B1; [26]
  decrease in OATP2B1 protein expression: 42.21%
Ugt1a1 [10]; [27]
  decrease in Ugt1a1 mRNA expression: 41.04%
Ugt1a1 [10]; [16]
  decrease in Ugt1a1 mRNA expression: 76.13%
Ugt1a1 [10]; [19]
  decrease in Ugt1a1 mRNA expression: 48.78%
Ugt1a1 [10]; [20]
  decrease in Ugt1a1 mRNA expression: 37.83%
Ugt1a1 [10]; [13]
  decrease in Ugt1a1 mRNA expression: 70.14%
Ugt1a1 [10]; [14]
  decrease in Ugt1a1 mRNA expression: 24.08%
Car; liver, high-dose Q3GA 10 mg/kg i.v. 7 days, not significant
  increase in CAR protein expression: 211.76%
Car; [11]
  increase in CAR protein expression: 456.37%
Car; liver, middle-dose Q3GA 5 mg/kg i.v. 7 days, not significant
  increase in CAR protein expression: 208.32%
Car; [12]
  increase in CAR protein expression: 91.07%
Car; [13]
  increase in CAR protein expression: 235.46%
Car; [21]
  increase in CAR protein expression: 78.59%
Slco2b1; [30]
  decrease in Slco2b1 mRNA expression: 39.57%
Slco2b1; [23]
  decrease in Slco2b1 mRNA expression: 62.19%
Slco2b1; [24]
  decrease in Slco2b1 mRNA expression: 20.49%
